Data as given in ChEMBL document CHEMBL3400137, “Glycyrrhizic acid derivatives as influenza A/H1N1 virus inhibitors” (Bioorg Med Chem Lett, 2015).

Experiments:
[1] = Selectivity index, CTD50 for MDCK cells to EC50 for influenza A virus (A/California/07/09(H1N1)) pdm09 infected in MDCK cells; type: toxicity, cell-based; conditions: dog; for selectivity ratio: read-out: Selectivity Index; for Selectivity Index: mdck
[2] = Antiviral activity against influenza A virus (A/California/07/09(H1N1)) pdm09 infected in MDCK cells assessed as decrease in virus titer by hemagglutination assay in presence of 1% suspension of chicken erythrocytes; type: functional, Influenza A virus (A/California/07/2009(H1N1)); conditions: read-out: CD50 (the source's name)
Summary of the method: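 MDCK cells were pre-treated for 1 h at 37 °C with serial twofold compound dilutions in MEM containing 2 mM arginine, 2 mM glutamine and 2 μg/mL trypsin, then infected. Untreated infected cells served as control. Virus yield in the supernatant was read by end-point dilution hemagglutination. ED50 was the concentration giving a two-fold drop in virus production versus control. Values are means.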

MDCK = experiment: Cytotoxicity against MDCK cells assessed as reduction in cell viability after 48 hrs by MTT assay; type: cell-based, Canis lupus familiaris
Summary of the method: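 Compounds were taken from 5 mg/mL DMSO stocks and diluted twofold in MEM. They were applied to washed, serum-free MDCK monolayers (grown in MEM with 5% fetal calf serum) for 48 h at 37 °C. Cells were then PBS-washed and given 0.5 mg/mL MTT for 60 min at 37 °C in 5% CO2. Formazan was dissolved in DMSO and read at 535 nm. CTD50 was estimated from these readings. Values are means.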

Row | SMILES | selectivity ratio [1] | CC50 ([2]; Influenza A virus, pdm09, MDCK) | EC50 (MDCK) | Selectivity Index [1] | CC50 [2]
1 | COC(=O)[C@H](Cc1ccccc1)NC(=O)[C@H]1O[C@@H](O[C@H]2[C@H](O[C@H]3CC[C@]4(C)[C@H]5C(=O)C=C6[C@@H]7C[C@@](C)(C(=O)N[C@@H](Cc8ccccc8)C(=O)OC)CC[C@]7(C)CC[C@@]6(C)[C@]5(C)CC[C@H]4C3(C)C)O[C@H](C(=O)N[C@@H](Cc3ccccc3)C(=O)OC)[C@@H](O)[C@@H]2O)[C@H](O)[C@@H](O)[C@@H]1O | 28 | 133 µM |  |  | 
2 | COC(=O)[C@H](Cc1ccc(O)cc1)NC(=O)[C@H]1O[C@@H](O[C@H]2[C@H](O[C@H]3CC[C@]4(C)[C@H]5C(=O)C=C6[C@@H]7C[C@@](C)(C(=O)O)CC[C@]7(C)CC[C@@]6(C)[C@]5(C)CC[C@H]4C3(C)C)O[C@H](C(=O)N[C@@H](Cc3ccc(O)cc3)C(=O)OC)[C@@H](O)[C@@H]2O)[C@H](O)[C@@H](O)[C@@H]1O | 38 | 255 µM |  |  | 
3 | COC(=O)[C@@]1(C)CC[C@]2(C)CC[C@]3(C)C(=CC(=O)[C@@H]4[C@@]5(C)CC[C@H](O[C@@H]6O[C@H](CO)[C@@H](O)[C@H](O)[C@H]6O[C@@H]6O[C@H](CO)[C@@H](O)[C@H](O)[C@H]6O)C(C)(C)[C@@H]5CC[C@]43C)[C@@H]2C1 | 5 | 371 µM |  |  | 
4 | CC1(C)[C@@H](OC2O[C@H](C(=O)O)[C@@H](O)[C@H](O)[C@H]2O[C@@H]2O[C@H](C(=O)O)[C@@H](O)[C@H](O)[C@H]2O)CC[C@]2(C)[C@H]3C(=O)C=C4C5C[C@@](C)(C(=O)O)CC[C@]5(C)CC[C@@]4(C)[C@]3(C)CC[C@@H]12 (single isomer, unassigned) [GLYCYRRHIZIN] |  |  | 15.2 µM | 3 | 47.5 µM
5 | CC1(C)[C@@H](O[C@@H]2O[C@H](C(=O)N[C@@H](CCCCNC(=O)OCc3ccccc3)C(=O)O)[C@@H](O)[C@H](O)[C@H]2O[C@@H]2O[C@H](C(=O)N[C@@H](CCCCNC(=O)OCc3ccccc3)C(=O)O)[C@@H](O)[C@H](O)[C@H]2O)CC[C@]2(C)[C@H]3C(=O)C=C4[C@@H]5C[C@@](C)(C(=O)O)CC[C@]5(C)CC[C@@]4(C)[C@]3(C)CC[C@@H]12 | 3 | 155 µM |  |  | 
6 | CC[C@H](C)[C@H](NC(=O)[C@H]1O[C@@H](O[C@H]2[C@H](O[C@H]3CC[C@]4(C)[C@H]5C(=O)C=C6[C@@H]7C[C@@](C)(C(=O)N[C@H](C(=O)OC)[C@@H](C)CC)CC[C@]7(C)CC[C@@]6(C)[C@]5(C)CC[C@H]4C3(C)C)O[C@H](C(=O)N[C@H](C(=O)OC)[C@@H](C)CC)[C@@H](O)[C@@H]2O)[C@H](O)[C@@H](O)[C@@H]1O)C(=O)OC | 6 | 16.4 µM |  |  | 
7 | CC1(C)[C@@H](O[C@@H]2O[C@H](C(=O)N[C@@H]3O[C@H](CO)[C@@H](O)[C@H](O)[C@H]3O)[C@@H](O)[C@H](O)[C@H]2O[C@@H]2O[C@H](C(=O)N[C@@H]3O[C@H](CO)[C@@H](O)[C@H](O)[C@H]3O)[C@@H](O)[C@H](O)[C@H]2O)CC[C@]2(C)[C@H]3C(=O)C=C4[C@@H]5C[C@@](C)(C(=O)O)CC[C@]5(C)CC[C@@]4(C)[C@]3(C)CC[C@@H]12 | 36 | 259 µM |  |  | 
8 | COC(=O)C[C@H](NC(=O)[C@H]1O[C@@H](O[C@H]2[C@H](O[C@H]3CC[C@]4(C)[C@H]5C(=O)C=C6[C@@H]7C[C@@](C)(C(=O)O)CC[C@]7(C)CC[C@@]6(C)[C@]5(C)CC[C@H]4C3(C)C)O[C@H](C(=O)N[C@@H](CC(=O)OC)C(=O)OC)[C@@H](O)[C@@H]2O)[C@H](O)[C@@H](O)[C@@H]1O)C(=O)OC | 1 | 37.3 µM |  |  | 
9 | COC(=O)C[C@H](NC(=O)[C@H]1O[C@@H](O[C@H]2[C@H](O[C@H]3CC[C@]4(C)[C@H]5C(=O)C=C6[C@H]7C[C@@](C)(C(=O)O)CC[C@]7(C)CC[C@@]6(C)[C@]5(C)CC[C@H]4C3(C)C)O[C@H](C(=O)N[C@@H](CC(=O)OC)C(=O)O)[C@@H](O)[C@@H]2O)[C@H](O)[C@@H](O)[C@@H]1O)C(=O)O | 12 | 58.3 µM |  |  | 
10 | COC(=O)[C@H](Cc1ccc(O)cc1)NC(=O)[C@H]1O[C@@H](O[C@H]2[C@H](O[C@H]3CC[C@]4(C)[C@H]5C(=O)C=C6[C@@H]7C[C@@](C)(C(=O)N[C@@H](Cc8ccc(O)cc8)C(=O)OC)CC[C@]7(C)CC[C@@]6(C)[C@]5(C)CC[C@H]4C3(C)C)O[C@H](C(=O)N[C@@H](Cc3ccc(O)cc3)C(=O)OC)[C@@H](O)[C@@H]2O)[C@H](O)[C@@H](O)[C@@H]1O | 18 | 160 µM |  |  | 
11 | CC1(C)[C@@H](O[C@@H]2O[C@H](C(=O)N[C@@H](CSCc3ccccc3)C(=O)O)[C@@H](O)[C@H](O)[C@H]2O[C@@H]2O[C@H](C(=O)N[C@@H](CSCc3ccccc3)C(=O)O)[C@@H](O)[C@H](O)[C@H]2O)CC[C@]2(C)[C@H]3C(=O)C=C4[C@@H]5C[C@@](C)(C(=O)O)CC[C@]5(C)CC[C@@]4(C)[C@]3(C)CC[C@@H]12 | 71 | 248 µM |  |  | 
12 | CC1(C)[C@@H](O[C@@H]2O[C@H](C(=O)O)[C@@H](O)[C@H](O)[C@H]2O[C@@H]2O[C@H](C(=O)O)[C@@H](O)[C@H](O)[C@H]2O)CC[C@]2(C)C3=CC=C4[C@@H]5C[C@@](C)(C(=O)O)CC[C@]5(C)CC[C@@]4(C)[C@]3(C)CC[C@@H]12 | 10 | 21.4 µM |  |  | 
13 | CC(N)C12CC3CC(CC(C3)C1)C2 (stereo not drawn) [RIMANTADINE] | 5 | 334 µM |  |  | 
14 | COC(=O)[C@H](Cc1c[nH]cn1)NC(=O)[C@H]1O[C@@H](O[C@H]2[C@H](O[C@H]3CC[C@]4(C)[C@H]5C(=O)C=C6[C@@H]7C[C@@](C)(C(=O)O)CC[C@]7(C)CC[C@@]6(C)[C@]5(C)CC[C@H]4C3(C)C)O[C@H](C(=O)N[C@@H](Cc3c[nH]cn3)C(=O)OC)[C@@H](O)[C@@H]2O)[C@H](O)[C@@H](O)[C@@H]1O | 15 | 298 µM |  |  | 
15 | COC(=O)[C@H](Cc1ccccc1)NC(=O)[C@H]1O[C@@H](O[C@H]2[C@H](O[C@H]3CC[C@]4(C)[C@H]5C(=O)C=C6[C@@H]7C[C@@](C)(C(=O)O)CC[C@]7(C)CC[C@@]6(C)[C@]5(C)CC[C@H]4C3(C)C)O[C@H](C(=O)N[C@@H](Cc3ccccc3)C(=O)OC)[C@@H](O)[C@@H]2O)[C@H](O)[C@@H](O)[C@@H]1O | 61 | 262 µM |  |  | 
16 | COC(=O)[C@@H](NC(=O)[C@H]1O[C@@H](O[C@H]2[C@H](O[C@H]3CC[C@]4(C)[C@H]5C(=O)C=C6[C@@H]7C[C@@](C)(C(=O)O)CC[C@]7(C)CC[C@@]6(C)[C@]5(C)CC[C@H]4C3(C)C)O[C@H](C(=O)N[C@H](C(=O)OC)C(C)C)[C@@H](O)[C@@H]2O)[C@H](O)[C@@H](O)[C@@H]1O)C(C)C | 5 | 29.1 µM |  |  | 
17 | CC1(C)[C@@H](O[C@H]2O[C@H](C(=O)O)[C@@H](O)[C@H](O)[C@H]2O[C@@H]2O[C@H](C(=O)O)[C@@H](O)[C@H](O)[C@H]2O)CC[C@]2(C)[C@H]3C(=O)C=C4[C@@H]5C[C@@](C)(C(=O)O)CC[C@]5(C)CC[C@@]4(C)[C@]3(C)CC[C@@H]12 [GLYCYRRHIZIN] |  |  | 365 µM | 1 | 365 µM
18 | COC(=O)C[C@H](NC(=O)[C@H]1O[C@@H](O[C@H]2[C@H](O[C@H]3CC[C@]4(C)[C@H]5C(=O)C=C6[C@H]7C[C@@](C)(C(=O)O)CC[C@]7(C)CC[C@@]6(C)[C@]5(C)CC[C@H]4C3(C)C)O[C@H](C(=O)N[C@@H](CC(=O)OC)C(=O)OC)[C@@H](O)[C@@H]2O)[C@H](O)[C@@H](O)[C@@H]1O)C(=O)OC | 4 | 38 µM |  |  | 
